Here are results for two molecules from ChEMBL document CHEMBL1125724, “Potential anti-AIDS agents. Synthesis and antiviral activity of naphthalenesulfonic acid derivatives against HIV-1 and HIV-2” (1991).

The term inhibition denotes the share of the control response that was lost under treatment. A low value points to little suppression. For orientation: Inhibition means the drop in the measured response relative to a control, in per cent. The low end stands for a response near the control, the high end for a response far below the control.

In brackets after ≈: the same amount, converted by molar mass.

The target of test [1] is Human immunodeficiency virus type 1 reverse transcriptase (Human immunodeficiency virus 1) (UniProt Q72547). The experiment in a line: Compound tested for % inhibition of cell-free HIV-1 Reverse Transcriptase at a concentration of 84 uM. Summed up:
(§1)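 HIV-1 RT from partially purified, concentrated disrupted virions. Reaction at 37 °C for 30 min in 50 mM Tris-HCl pH 8.4, 2 mM DTT, 100 mM KCl, 10 mM MgCl2, 0.1% Triton X-100, with 1 µCi [methyl-3H]dTTP (30 Ci/mmol) and 0.01 unit poly(rA)·oligo(dT). Stopped with 5% TCA; precipitate collected on glass-fiber filters and counted by liquid scintillation. Experimental variation at most 10%.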

Test [2] relates to MT4. The experiment in a line: Compound tested for its ability to reduce viability of mock-infected MT-4 cells. The class given is functional. As to conditions: Homo sapiens, read-out: CD50 (the source's name). Summed up: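 Mock-infected MT-4 cells were incubated 4 days with a range of compound concentrations, and viability was read by MTT. CD50 is the 50% cytotoxic dose from reduced viability, given as the mean of two separate experiments.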

Test [3] relates to MT4. The experiment in a line: Cell viability at a concentration of 4(16.8) ug/mL (uM). It is filed as functional, Homo sapiens.
Test [4] has as its system MT4. In words: Compound tested for its inhibition of HIV-1 induced cytopathogenicity in MT-4 cells. It is filed as functional. Conditions: Homo sapiens, read-out: ED50 (the source's name). Summed up: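 MT-4 cells infected with HIV-1 (HTLV-III_B) at MOI 0.02 and incubated 4 days with a range of compound concentrations. Viable cells were counted by MTT. ED50 is the 50% antiviral dose from inhibition of virus-induced cytopathogenicity, given as the mean of two separate experiments.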
For orientation: Cytopathic effects are the visible damage that an infection or toxin causes in cultured cells.

For test [5], the system named is MT4. The experiment in a line: Compound was evaluated for inhibitory effect against MT-4 cells of HIV-1 at a concentration of 100(420) ug/mL (uM). It is filed as functional, Homo sapiens. Summed up:
(§2)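 HIV-1 (HTLV-III_B) infected MT-4 cells at multiplicity of infection 0.02, incubated with a range of compound concentrations for 4 days. Viable cells counted by MTT method. Per-concentration inhibition of virus-induced cytopathogenicity; values are means of two separate experiments.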

Test [6] deals with MT4. The experiment in a line: Compound was evaluated for inhibitory effect against MT-4 cells of HIV-2 at a concentration of 20(84) ug/mL (uM). The class given is functional, Homo sapiens. Summed up: (§3)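 HIV-2 (ROD strain) infected MT-4 cells at multiplicity of infection 0.02, incubated with a range of compound concentrations for 4 days. Viable cells counted by MTT method. Per-concentration inhibition of virus-induced cytopathogenicity; values are means of two separate experiments.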

Test [7] concerns the target Human immunodeficiency virus type 1 reverse transcriptase (Human immunodeficiency virus 1) (UniProt Q72547). In words: Inhibitory dose at a concentration of 2100 uM cell-free HIV-1 Reverse Transcriptase. Summed up: as §1
Test [8] concerns MT4. The experiment in a line: Cell viability at a concentration of 0.8(3.4) ug/mL (uM). The class given is functional, Homo sapiens.
The subject of test [9] is MT4. In words: Cell viability at a concentration of 20(84) ug/mL (uM). It is filed as functional, Homo sapiens.
Test [10] deals with MT4. In words: Cell viability at a concentration of 100(420) ug/mL (uM). The class given is functional, Homo sapiens.
Test [11] relates to MT4. The experiment in a line: Compound tested for its inhibition of HIV-2 induced cytopathogenicity in MT-4 cells. It is filed as functional. Conditions: Homo sapiens, read-out: ED50 (the source's name). Summed up: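 MT-4 cells infected with HIV-2 (ROD) at MOI 0.02 and incubated 4 days with a range of compound concentrations. Viable cells were counted by MTT. ED50 is the dose giving 50% inhibition of virus-induced cytopathogenicity, given as the mean of two separate experiments.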

The subject of test [12] is MT4. The experiment in a line: Compound was evaluated for inhibitory effect against MT-4 cells of HIV-2 at a concentration of 100(420) ug/mL (uM). It is filed as functional, Homo sapiens. Summed up:
as §3

Test [13] has as its system MT4. The experiment in a line: Compound was evaluated for inhibitory effect against MT-4 cells of HIV-1 at a concentration of 0.8(3.4) ug/mL (uM). The class given is functional, Homo sapiens. Summed up:
as §2

Test [14] deals with MT4. The experiment in a line: Compound was evaluated for inhibitory effect against MT-4 cells of HIV-1 at a concentration of 20(84) ug/mL (uM). It is filed as functional, Homo sapiens. Summed up:
as §2

Test [15] concerns Human immunodeficiency virus 1. The experiment in a line: Compound tested for % inhibition of giant cell formation at a concentration of 420 uM.
Test [16] addresses Human immunodeficiency virus type 1 reverse transcriptase (Human immunodeficiency virus 1) (UniProt Q72547). The experiment in a line: Compound tested for % inhibition of cell-free HIV-1 Reverse Transcriptase at a concentration of 16.8 uM. Summed up:
as §1

The test system of test [17] is MT4. The experiment in a line: Compound was evaluated for inhibitory effect against MT-4 cells of HIV-2 at a concentration of 4(16.8) ug/mL (uM). It is filed as functional, Homo sapiens. Summed up:
as §3

For test [18], the system named is MT4. The experiment in a line: Compound was evaluated for inhibitory effect against MT-4 cells of HIV-2 at a concentration of 0.8(3.4) ug/mL (uM). It is filed as functional, Homo sapiens. Summed up:
as §3

Test [19] has as its system MT4. The experiment in a line: Compound was evaluated for inhibitory effect against MT-4 cells of HIV-1 at a concentration of 20(21.4) ug/mL (uM). The class given is functional, Homo sapiens. Summed up:
as §2

Test [20] relates to MT4. The experiment in a line: Compound was evaluated for inhibitory effect against MT-4 cells of HIV-2 at a concentration of 20(21.4) ug/mL (uM). It is filed as functional, Homo sapiens. Summed up:
as §3

Test [21] deals with MT4. In words: Compound was evaluated for inhibitory effect against MT-4 cells of HIV-1 at a concentration of 100(107) ug/mL (uM). The class given is functional, Homo sapiens. Summed up: as §2
In test [22] the test system is MT4. In words: Compound was evaluated for inhibitory effect against MT-4 cells of HIV-1 at a concentration of 0.8(0.9) ug/mL (uM). It is filed as functional, Homo sapiens. Summed up: as §2
For test [23], the target named is Human immunodeficiency virus type 1 reverse transcriptase (Human immunodeficiency virus 1) (UniProt Q72547). The experiment in a line: Compound tested for % inhibition of cell-free HIV-1 Reverse Transcriptase at a concentration of 4.3 uM. Summed up: as §1
Test [24] deals with MT4. The experiment in a line: Compound was evaluated for inhibitory effect against MT-4 cells of HIV-2 at a concentration of 0.8(0.9) ug/mL (uM). The class given is functional, Homo sapiens. Summed up:
as §3

Test [25] deals with MT4. The experiment in a line: Compound was evaluated for inhibitory effect against MT-4 cells of HIV-2 at a concentration of 4(4.3) ug/mL (uM). The class given is functional, Homo sapiens. Summed up: as §3
The test system of test [26] is Human immunodeficiency virus 1. In words: Compound tested for % inhibition of giant cell formation at a concentration of 107 uM.
In test [27] the test system is MT4. The experiment in a line: Compound was evaluated for inhibitory effect against MT-4 cells of HIV-1 at a concentration of 4(4.3) ug/mL (uM). The class given is functional, Homo sapiens. Summed up:
as §2

Test [28] relates to MT4. The experiment in a line: Cell viability at a concentration of 20(21.4) ug/mL (uM). It is filed as functional, Homo sapiens.
Test [29] deals with Human immunodeficiency virus type 1 reverse transcriptase (Human immunodeficiency virus 1) (UniProt Q72547). In words: Inhibitory dose at a concentration 535 uM cell-free HIV-1 Reverse Transcriptase. Summed up: as §1
Test [30] deals with MT4. The experiment in a line: Compound was evaluated for inhibitory effect against MT-4 cells of HIV-2 at a concentration of 100(107) ug/mL (uM). It is filed as functional, Homo sapiens. Summed up:
as §3

Test [31] relates to MT4. In words: Cell viability at a concentration of 100(107) ug/mL (uM). It is filed as functional, Homo sapiens.
The subject of test [32] is MT4. In words: Cell viability at a concentration of 4(4.3) ug/mL (uM). The class given is functional, Homo sapiens.
Test [33] concerns the target Human immunodeficiency virus type 1 reverse transcriptase (Human immunodeficiency virus 1) (UniProt Q72547). The experiment in a line: Compound tested for % inhibition of cell-free HIV-1 Reverse Transcriptase at a concentration of 21.4 uM. Summed up:
as §1

For test [34] the target is unchanged. The experiment in a line: Compound tested for % inhibition of cell-free HIV-1 Reverse Transcriptase at a concentration of 535 uM. Summed up: as §1
Test [35] relates to MT4. In words: Cell viability at a concentration of 0.8(0.9) ug/mL (uM). It is filed as functional, Homo sapiens.

For the molecule `Nc1cc(S(=O)(=O)O)c2ccccc2c1N`, the inhibition in test [1] was determined as 1%; in test [15] it was 0%; in test [16], 2%. Also, the CC50 with MT4 [2] was found to be 45 µg/mL (≈ 189 µM). The Cell viability in the test on MT4 [3] is given as 0; in the test with MT4 [8], 13; in the test on MT4 [9] it was 1; with MT4 [10], 97. Moreover, the EC50 with MT4 [4] and in the test with MT4 [11] was above 45 µg/mL throughout. The Inhibition in the test on MT4 [5] is listed as 0%; in the test with MT4 [6] it was 0%; with MT4 [12] it was 0%; in the test on MT4 [13], 0%; in the test with MT4 [14], 0%; with MT4 [17], 3%. This molecule came in with an Inhibition in the test with MT4 [18] of 1%. Besides, the ID50 in [7] was above 500 µg/mL.

For `O=C(CCCCCCCCCCC(=O)Nc1cc(S(=O)(=O)O)cc2cc(S(=O)(=O)[O-])cc(O)c12)Nc1cc(S(=O)(=O)O)cc2cc(S(=O)(=O)[O-])cc(O)c12.[Na+].[Na+]`, the Inhibition with MT4 [19] worked out at 14%; with MT4 [20], 4%; with MT4 [21], 100%; in the test with MT4 [22] it was 0%; in the test on MT4 [24] it was 3%; in the test with MT4 [25] it was 3%. Further, the Inhibition in the test with MT4 [27] is 2%; in the test with MT4 [30], 100%. For the same molecule, in the test with MT4 [2], the CC50 is above 100 µg/mL. Moreover, the values for the EC50 with MT4 [4] and in the test with MT4 [11] were 39 µg/mL and 43 µg/mL, respectively. Moreover, the inhibition in [23] was found to be 15%; in test [26], 99%; in [33] it was 44%; in test [34] it was 100%. In addition, the Cell viability with MT4 [28] is 9; with MT4 [31], 0; in the test on MT4 [32], 5; in the test with MT4 [35], 4. In addition, the ID50 in test [29] worked out at 160 µg/mL.
